ChEMBL document CHEMBL5252539, “In vitro biological evaluation of new antimycobacterial salicylanilide-tuftsin conjugates” (Eur J Med Chem, 2017)
Values after ≈ are worked out from the molar mass of the structure shown. Active and inactive are the calls of the source. The rule behind the calls is not given here. *1 amine or outer side, *2 acyl side, *3 side chain or, on linkers, in order; H or OH if unused. Where a SMILES comes first, the peptide text is derived from it. [ ]: non-standard residue; d: D form. The star is where a group is joined. X1 = C/C(=N\OCC(=O)[*:2])c1ccc(N[*:1])cc1; Benzoyl(5-Br-2-OH) = O=C(c1cc(Br)ccc1O)*; Palmitoyl = CCCCCCCCCCCCCCCC(=O)*; X3 = O=C(c1cc(Cl)ccc1O)*

How the values were obtained:
[1] = Selectivity index, ratio of IC50 for cytostatic activity against human HepG2 cells to MIC for antimycobacterial activity against Mycobacterium tuberculosis H37Rv ATCC 27294; assay type: toxicity, cell-based; conditions: read-out: Selectivity Index
Procedure, shortened: (§1)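 MTT assay on MonoMac6 or HepG2 cells after 24 h exposure, top concentration 200 µM. SI = IC50 (µM)/MIC (µM) against H37Rv from the 4-week Sula medium assay.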

HepG2 = assay: Cytostatic activity against human HepG2 cells assessed as reduction in cell viability incubated for 24 hrs by MTT assay; assay type: functional, cell-based; conditions: HepG2, 24 h
Procedure, shortened: (§2)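 MTT viability assay after 24 h exposure of MonoMac6 human monocytic cells or HepG2 human hepatocellular carcinoma cells. Top concentration 200 μM. IC50 taken from dose-response curves as the concentration reducing viability to 50% of maximal.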

MONO-MAC-6 = assay: Cytostatic activity against human MONO-MAC-6 cells assessed as reduction in cell viability incubated for 24 hrs by MTT assay; assay type: functional, cell-based; conditions: MONO-MAC-6, 24 h; procedure, shortened: as §2
[2] = Selectivity index, ratio of IC50 for cytostatic activity against human MONO-MAC-6 cells to MIC for antimycobacterial activity against Mycobacterium tuberculosis H37Rv ATCC 27294; assay type: toxicity, cell-based; conditions: read-out: Selectivity Index; procedure, shortened: as §1
[3] = tested on: Mycobacterium tuberculosis; assay: Antimycobacterial activity against Mycobacterium tuberculosis H37Rv ATCC 27294 assessed as reduction in bacterial growth after 28 days by serial dilution method; assay type: functional; conditions: H37Rv ATCC 27294, 672 h, time 28 day
Procedure, shortened: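 Broth MIC in Sula semisynthetic medium, pH 6.5; 4-week incubation, with 21-day values […] where indicated. Drug-free inoculated bacteria served as growth control. MIC also expressed as drug content (µg/mL) = MIC (µM) × average SAL molar mass × number of SAL per conjugate / 1000.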

[4] = tested on: Mycobacteroides abscessus; assay: Antimycobacterial activity against Mycobacterium abscessus ATCC 19977 assessed as reduction in bacterial growth after 7 days by serial dilution method; assay type: functional; conditions: ATCC 19977, 168 h, time 7 day
Procedure, shortened: (§3)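 MIC determined in Sula semisynthetic medium, pH 6.5, 1 week incubation. Growth inhibition confirmed by plating on Löwenstein-Jensen solid medium and counting CFU. Bacteria inoculated without drug served as growth control.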

[5] = tested on: Mycobacterium tuberculosis; assay: […] antimycobacterial activity against Mycobacterium tuberculosis H37Rv ATCC 27294 infected in human MONO-MAC-6 cells assessed as reduction in colony forming unit at 125 uM for 6 days by colony counting based analysis; assay type: functional, organism-based; conditions: time 6.0 day
Procedure, shortened: (§4)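 MonoMac6 monolayers infected with H37Rv, then treated with compound at 125 or 250 µM for 3 days. Treatment repeated with fresh compound solution for another 3 days. Intracellular bacteria quantified as CFU against untreated infected cells.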

[6] = tested on: Mycobacterium tuberculosis; assay: Antimycobacterial activity against Mycobacterium tuberculosis H37Rv ATCC 27294 assessed as reduction in colony forming unit after 28 days by serial dilution method; assay type: functional, organism-based; conditions: time 28.0 day
Procedure, shortened: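 After the 4-week MIC incubation in Sula semisynthetic medium (pH 6.5), growth inhibition confirmed by plating on Löwenstein-Jensen solid medium and counting colony forming units.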

[7] = tested on: Mycobacteroides abscessus; assay: Antimycobacterial activity against Mycobacterium abscessus ATCC 19977 assessed as reduction in colony forming unit after 7 days by serial dilution method; assay type: functional, organism-based; conditions: time 7.0 day; procedure, shortened: as §3
[8] = tested on: Mycobacterium tuberculosis; assay: […] antimycobacterial activity against Mycobacterium tuberculosis H37Rv ATCC 27294 infected in human MONO-MAC-6 cells assessed as reduction in colony forming unit at 250 uM for 6 days by colony counting based analysis; assay type: functional, organism-based; conditions: time 6.0 day; procedure, shortened: as §4

| Structure (SMILES) | selectivity ratio [1] | IC50 (HepG2) [µM] | IC50 (MONO-MAC-6) [µM] | selectivity ratio [2] | MIC [3] [µM] | MIC [4] [µM] | Activity [5] | Activity [6] | Activity [7] | Activity [8] |
| --- | --- | --- | --- | --- | --- | --- | --- | --- | --- | --- |
| O=C(Nc1ccc(Cl)c(Cl)c1)c1cc(Br)ccc1O | 2.9 | 4.1 | 1.4 | 1 | 1.4 (≈ 0.505 µg/mL) | 7 (≈ 2.53 µg/mL) |  |  |  |  |
| C/C(=N\OCC(=O)NCC(=O)N[C@@H](Cc1ccccc1)C(=O)N[C@@H](CC(C)C)C(=O)NCC(=O)N[C@H](C(=O)N[C@@H](CCCCN)C(=O)N1CCC[C@H]1C(=O)N[C@@H](CCCCN)C(=O)NCC(=O)O)[C@@H](C)O)c1ccc(NC(=O)c2cc(Br)ccc2O)cc1 ({Benzoyl(5-Br-2-OH)}-[X1]GFLGTKPKG-OH) | 1.3 | 58 | > 200 | > 4.3 | 46.4 (≈ 60 µg/mL) | 155 (≈ 200 µg/mL) | inactive | Active | Active | Active |
| CCCCCCCCCCCCCCCC(=O)NCCCC[C@H](NC(=O)[C@@H]1CCCN1C(=O)[C@H](CCCCN)NC(=O)[C@@H](NC(=O)CO/N=C(\C)c1ccc(NC(=O)c2cc(Cl)ccc2O)cc1)[C@@H](C)O)C(=O)NCC(=O)N[C@H](C(=O)N[C@@H](CCCCN)C(=O)N1CCC[C@H]1C(=O)N[C@@H](CCCCN)C(=O)NCC(=O)N[C@H](C(=O)N[C@@H](CCCCN)C(=O)N1CCC[C@H]1C(=O)N[C@@H](CCCCN)C(=O)NCC(=O)N[C@H](C(=O)N[C@@H](CCCCN)C(=O)N1CCC[C@H]1C(=O)N[C@@H](CCCCN)C(=O)NCC(N)=O)[C@@H](C)O)[C@@H](C)O)[C@@H](C)O (X3-[X1]TKPK(Palmitoyl)GTKPKGTKPKGTKPKG-NH2) | 0.5 | 42.9 | 16.8 | 0.2 | 94.5 (≈ 250 µg/mL) | 75.6 (≈ 200 µg/mL) | Active | Active | Active | Active |
| C/C(=N\OCC(=O)NCC(=O)N[C@@H](Cc1ccccc1)C(=O)N[C@@H](CC(C)C)C(=O)NCC(=O)N[C@H](C(=O)N[C@@H](CCCCN)C(=O)N1CCC[C@H]1C(=O)N[C@@H](CCCNC(=N)N)C(=O)O)[C@@H](C)O)c1ccc(NC(=O)c2cc(Br)ccc2O)cc1 [listing 1 of 2 here] |  |  |  |  | 31.6 (≈ 40 µg/mL) | 158 (≈ 200 µg/mL) |  |  |  |  |
| CCCCCCCCCCCCCCCC(=O)O [PALMITIC ACID] |  |  | 178 |  |  |  |  |  |  |  |
| O=Cc1ccc(O)c(C(=O)Nc2ccc(C(F)(F)F)cc2)c1 | 0.7 | 17.6 | 21.5 | 0.8 | 25.9 (≈ 8.01 µg/mL) | 129 (≈ 40 µg/mL) |  | Active | Active |  |
| C/C(=N\OCC(=O)NCC(=O)N[C@@H](Cc1ccccc1)C(=O)N[C@@H](CC(C)C)C(=O)NCC(=O)N[C@H](C(=O)N[C@@H](CCCCN)C(=O)N1CCC[C@H]1C(=O)N1CCC[C@H]1C(=O)N[C@@H](CCCNC(=N)N)C(=O)O)[C@@H](C)O)c1ccc(NC(=O)c2cc(Br)ccc2O)cc1 [listing 1 of 2 here] |  |  |  |  | 29.4 (≈ 40 µg/mL) | 147 (≈ 200 µg/mL) |  |  |  |  |
| CCCCCCCCCC(=O)O [DECANOIC ACID] |  |  | > 200 |  |  |  |  |  |  |  |
| C/C(=N\OCC(=O)NCC(=O)N[C@@H](Cc1ccccc1)C(=O)N[C@@H](CC(C)C)C(=O)NCC(=O)N[C@H](C(=O)N[C@@H](CCCCN)C(=O)N1CCC[C@H]1C(=O)N[C@@H](CCCNC(=N)N)C(=O)O)[C@@H](C)O)c1ccc(NC(=O)c2cc(Br)ccc2O)cc1 [listing 2 of 2 here] | 3.6 | 113 | > 200 | > 6.3 |  |  |  |  |  |  |
| CC(=O)c1ccc(NC(=O)c2cc(Cl)ccc2O)cc1 | 0.9 | 7.9 | 16.1 | 1.9 | 8.6 (≈ 2.49 µg/mL) | 34.5 (≈ 10 µg/mL) |  | Active | Active |  |
| C/C(=N\OCC(=O)NCC(=O)N[C@@H](Cc1ccccc1)C(=O)N[C@@H](CC(C)C)C(=O)NCC(=O)N[C@H](C(=O)N[C@@H](CCCCN)C(=O)N1CCC[C@@H]1C(=O)N[C@H](CCCNC(=N)N)C(=O)O)[C@@H](C)O)c1ccc(NC(=O)c2cc(Br)ccc2O)cc1 |  |  |  |  |  |  | Active | Active | Active | Active |
| C/C(=N\OCC(=O)N[C@H](C(=O)N[C@@H](CCCCN)C(=O)N1CCC[C@H]1C(=O)N1CCC[C@H]1C(=O)N[C@@H](CCCNC(=N)N)C(=O)O)[C@@H](C)O)c1ccc(NC(=O)c2cc(Br)ccc2O)cc1 |  |  |  |  | 20.3 (≈ 20 µg/mL) | 203 (≈ 200 µg/mL) |  |  |  |  |
| C/C(=N\OCC(=O)NCC(=O)N[C@@H](Cc1ccccc1)C(=O)N[C@@H](CC(C)C)C(=O)NCC(=O)N[C@H](C(=O)N[C@@H](CCCCN)C(=O)N1CCC[C@H]1C(=O)N[C@@H](CCCCN)C(=O)NCC(=O)N[C@H](C(=O)N[C@@H](CCCCN)C(=O)N1CCC[C@H]1C(=O)N[C@@H](CCCCN)C(=O)NCC(=O)N[C@H](C(=O)N[C@@H](CCCCN)C(=O)N1CCC[C@H]1C(=O)N[C@@H](CCCCN)C(=O)NCC(=O)N[C@H](C(=O)N[C@@H](CCCCN)C(=O)N1CCC[C@H]1C(=O)N[C@@H](CCCCN)C(=O)NCC(N)=O)[C@@H](C)O)[C@@H](C)O)[C@@H](C)O)[C@@H](C)O)c1ccc(NC(=O)c2cc(Br)ccc2O)cc1 |  |  |  |  | 142 (≈ 400 µg/mL) | 70.7 (≈ 200 µg/mL) |  |  |  |  |
| O=C(Nc1ccc(C(F)(F)F)cc1)c1cc(Br)ccc1O | 3.9 | 5.5 | 2 | 1.4 | 1.4 (≈ 0.504 µg/mL) | 13.9 (≈ 5.01 µg/mL) |  |  |  |  |
| C/C(=N\OCC(=O)N[C@H](C(=O)N[C@@H](CCCCN)C(=O)N1CCC[C@H]1C(=O)N[C@@H](CCCCN)C(=O)NCC(=O)N[C@H](C(=O)N[C@@H](CCCCN)C(=O)N1CCC[C@H]1C(=O)N[C@@H](CCCCN)C(=O)NCC(=O)N[C@H](C(=O)N[C@@H](CCCCN)C(=O)N1CCC[C@H]1C(=O)N[C@@H](CCCCN)C(=O)NCC(=O)N[C@H](C(=O)N[C@@H](CCCCN)C(=O)N1CCC[C@H]1C(=O)N[C@@H](CCCCN)C(=O)NCC(N)=O)[C@@H](C)O)[C@@H](C)O)[C@@H](C)O)[C@@H](C)O)c1ccc(NC(=O)c2cc(Cl)ccc2O)cc1 (X3-[X1]TKPKGTKPKGTKPKGTKPKG-NH2) | > 2.4 | > 200 | > 200 | > 2.4 | 83 (≈ 200 µg/mL) | 41.5 (≈ 99.9 µg/mL) | Active | Active | Active | Active |
| O=C(Nc1ccc(C(F)(F)F)cc1)c1cc(Cl)ccc1O |  | 5.8 | 2.2 |  | 1.6 (≈ 0.505 µg/mL) | 3.2 (≈ 1.01 µg/mL) |  |  |  |  |
| NNC(=O)c1ccncc1 [ISONIAZID] |  |  |  |  | 1.17 (≈ 0.16 µg/mL) | 292 (≈ 40 µg/mL) |  | Active | Active |  |
| C/C(=N\OCC(=O)N[C@H](C(=O)N[C@@H](CCCCN)C(=O)N1CCC[C@H]1C(=O)N1CCC[C@@H]1C(=O)N[C@H](CCCNC(=N)N)C(=O)O)[C@@H](C)O)c1ccc(NC(=O)c2cc(Br)ccc2O)cc1 |  |  |  |  |  |  | Active | Active | Active | Active |
| O=C(Nc1ccc(Cl)c(Cl)c1)c1cc(Cl)ccc1O | 1.5 | 2.4 | 3.8 | 2.4 | 1.6 (≈ 0.507 µg/mL) | 3.2 (≈ 1.01 µg/mL) |  |  |  |  |
| C/C(=N\OCC(=O)NCC(=O)N[C@@H](Cc1ccccc1)C(=O)N[C@@H](CC(C)C)C(=O)NCC(=O)N[C@H](C(=O)N[C@@H](CCCCN)C(=O)N1CCC[C@@H]1C(=O)N1CCC[C@H]1C(=O)N[C@H](CCCNC(=N)N)C(=O)O)[C@@H](C)O)c1ccc(NC(=O)c2cc(Br)ccc2O)cc1 |  |  |  |  |  |  | inactive | Active | Active | Active |
| C/C(=N\OCC(=O)NCC(=O)N[C@@H](Cc1ccccc1)C(=O)N[C@@H](CC(C)C)C(=O)NCC(=O)N[C@H](C(=O)N[C@@H](CCCCN)C(=O)N1CCC[C@H]1C(=O)N1CCC[C@H]1C(=O)N[C@@H](CCCNC(=N)N)C(=O)O)[C@@H](C)O)c1ccc(NC(=O)c2cc(Br)ccc2O)cc1 [listing 2 of 2 here] | 5.3 | 156 | > 200 | > 6.8 |  |  |  |  |  |  |
